Each block holds one molecule with its values, some of them ahead of it.
Experiments:
[1] = Cytotoxicity against mouse brain Primary embryonic cortical cell assessed as cell death at 10 uM incubated for 5 hrs by propidium iodide dye based spectrofluorometric analysis relative to control; type: toxicity
Summary of the method: (§1)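 Primary cortical cultures from E16.5 mouse embryo brains, trypsinized, plated on poly-D-lysine, grown in Neurobasal with glutamine, glucose, 5% horse serum and B27; compounds added at 4 DIV. Propidium iodide 30 μM; baseline F1 read 1 h after PI; ex 530/em 645 nm. Fmax after digitonin permeabilization. % death = 100×(Fn−F1)/(Fmax−F1); mean of three independent experiments.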

[2] = Cytotoxicity against mouse brain Primary embryonic cortical cell assessed as cell death at 30 uM incubated for 6 hrs by propidium iodide dye based spectrofluorometric analysis relative to control; type: toxicity; summary of the method: as §1
[3] = Cytotoxicity against mouse brain Primary embryonic cortical cell assessed as cell death at 2.5 uM incubated for 6 hrs by propidium iodide dye based spectrofluorometric analysis relative to control; type: toxicity; summary of the method: as §1
[4] = Cytotoxicity against mouse brain Primary embryonic cortical cell assessed as cell death at 5 uM incubated for 2 hrs by propidium iodide dye based spectrofluorometric analysis relative to control; type: toxicity; summary of the method: as §1
[5] = Cytotoxicity against mouse brain Primary embryonic cortical cell assessed as cell death at 30 uM incubated for 48 hrs by propidium iodide dye based spectrofluorometric analysis relative to control; type: toxicity; summary of the method: as §1
[6] = Cytotoxicity against mouse brain Primary embryonic cortical cell assessed as cell death at 5 uM incubated for 4 hrs by propidium iodide dye based spectrofluorometric analysis relative to control; type: toxicity; summary of the method: as §1
[7] = Cytotoxicity against mouse brain Primary embryonic cortical cell assessed as cell death at 30 uM incubated for 24 hrs by propidium iodide dye based spectrofluorometric analysis relative to control; type: toxicity; summary of the method: as §1
[8] = Cytotoxicity against mouse brain Primary embryonic cortical cell assessed as cell death at 2.5 uM incubated for 48 hrs by propidium iodide dye based spectrofluorometric analysis relative to control; type: toxicity; summary of the method: as §1
[9] = Cytotoxicity against mouse brain Primary embryonic cortical cell assessed as cell death at 5 uM incubated for 24 hrs by propidium iodide dye based spectrofluorometric analysis relative to control; type: toxicity; summary of the method: as §1
[10] = Cytotoxicity against mouse brain Primary embryonic cortical cell assessed as cell death at 5 uM incubated for 6 hrs by propidium iodide dye based spectrofluorometric analysis relative to control; type: toxicity; summary of the method: as §1
[11] = Cytotoxicity against mouse brain Primary embryonic cortical cell assessed as cell death at 10 uM incubated for 3 hrs by propidium iodide dye based spectrofluorometric analysis relative to control; type: toxicity; summary of the method: as §1
[12] = Cytotoxicity against mouse brain Primary embryonic cortical cell assessed as cell death at 30 uM incubated for 1 hr by propidium iodide dye based spectrofluorometric analysis relative to control; type: toxicity; summary of the method: as §1
[13] = Cytotoxicity against mouse brain Primary embryonic cortical cell assessed as cell death at 10 uM incubated for 1 hr by propidium iodide dye based spectrofluorometric analysis relative to control; type: toxicity; summary of the method: as §1
[14] = Cytotoxicity against mouse brain Primary embryonic cortical cell assessed as cell death at 30 uM incubated for 5 hrs by propidium iodide dye based spectrofluorometric analysis relative to control; type: toxicity; summary of the method: as §1
[15] = Cytotoxicity against mouse brain Primary embryonic cortical cell assessed as cell death at 10 uM incubated for 24 hrs by propidium iodide dye based spectrofluorometric analysis relative to control; type: toxicity; summary of the method: as §1
[16] = Cytotoxicity against mouse brain Primary embryonic cortical cell assessed as cell death at 5 uM incubated for 5 hrs by propidium iodide dye based spectrofluorometric analysis relative to control; type: toxicity; summary of the method: as §1
[17] = Cytotoxicity against mouse brain Primary embryonic cortical cell assessed as cell death at 5 uM incubated for 1 hr by propidium iodide dye based spectrofluorometric analysis relative to control; type: toxicity; summary of the method: as §1
[18] = Cytotoxicity against mouse brain Primary embryonic cortical cell assessed as cell death at 10 uM incubated for 6 hrs by propidium iodide dye based spectrofluorometric analysis relative to control; type: toxicity; summary of the method: as §1
[19] = Cytotoxicity against mouse brain Primary embryonic cortical cell assessed as cell death at 2.5 uM incubated for 24 hrs by propidium iodide dye based spectrofluorometric analysis relative to control; type: toxicity; summary of the method: as §1
[20] = Cytotoxicity against mouse brain Primary embryonic cortical cell assessed as cell death at 30 uM incubated for 72 hrs by propidium iodide dye based spectrofluorometric analysis relative to control; type: toxicity; summary of the method: as §1
[21] = Cytotoxicity against mouse brain Primary embryonic cortical cell assessed as cell death at 10 uM incubated for 4 hrs by propidium iodide dye based spectrofluorometric analysis relative to control; type: toxicity; summary of the method: as §1
[22] = Cytotoxicity against mouse brain Primary embryonic cortical cell assessed as cell death at 10 uM incubated for 72 hrs by propidium iodide dye based spectrofluorometric analysis relative to control; type: toxicity; summary of the method: as §1
[23] = molecular target: T1, Microtubule-associated protein tau (Homo sapiens, UniProt P10636); assay: Inhibition of tau (unknown origin) aggregation expressed in Escherichia coli BL21 (DE3) at 10 uM relative to control
Summary of the method: (§2)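 E. coli BL21(DE3) carrying pTARA (T7 RNA polymerase under PBAD) and pRKT42 (four-repeat tau) grown at 37 °C in M9 with 0.5% glucose, antibiotics and 250 μM ThS to OD600 0.6. […] ThS fluorescence ex 430/em 485 nm, normalized to tau-expressing cells (100%) and non-expressing cells (0%); OD600 checked for growth.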
Target sequence in this assay (P10636 whole entry): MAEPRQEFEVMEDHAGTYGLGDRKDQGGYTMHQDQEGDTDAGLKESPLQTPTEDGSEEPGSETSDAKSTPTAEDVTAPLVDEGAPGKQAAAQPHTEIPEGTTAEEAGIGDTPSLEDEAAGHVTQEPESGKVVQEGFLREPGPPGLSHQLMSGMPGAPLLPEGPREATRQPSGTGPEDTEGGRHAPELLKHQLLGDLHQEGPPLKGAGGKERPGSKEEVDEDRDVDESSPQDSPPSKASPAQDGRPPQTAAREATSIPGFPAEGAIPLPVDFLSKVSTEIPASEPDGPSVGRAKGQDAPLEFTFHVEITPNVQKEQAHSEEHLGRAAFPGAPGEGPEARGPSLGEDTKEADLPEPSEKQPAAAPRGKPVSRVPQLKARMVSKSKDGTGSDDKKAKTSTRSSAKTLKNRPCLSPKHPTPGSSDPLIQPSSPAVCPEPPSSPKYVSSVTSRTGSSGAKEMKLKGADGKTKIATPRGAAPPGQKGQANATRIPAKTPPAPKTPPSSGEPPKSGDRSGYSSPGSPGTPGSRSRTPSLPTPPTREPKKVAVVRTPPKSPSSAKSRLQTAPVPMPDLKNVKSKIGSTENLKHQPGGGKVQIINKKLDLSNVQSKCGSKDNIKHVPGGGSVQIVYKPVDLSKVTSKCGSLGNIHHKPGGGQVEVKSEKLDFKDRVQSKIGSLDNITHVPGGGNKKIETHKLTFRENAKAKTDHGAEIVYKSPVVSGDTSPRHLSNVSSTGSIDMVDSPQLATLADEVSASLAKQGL

[24] = Cytotoxicity against mouse brain Primary embryonic cortical cell assessed as cell death at 2.5 uM incubated for 4 hrs by propidium iodide dye based spectrofluorometric analysis relative to control; type: toxicity; summary of the method: as §1
[25] = Cytotoxicity against mouse brain Primary embryonic cortical cell assessed as cell death at 2.5 uM incubated for 3 hrs by propidium iodide dye based spectrofluorometric analysis relative to control; type: toxicity; summary of the method: as §1
[26] = Cytotoxicity against mouse brain Primary embryonic cortical cell assessed as cell death at 5 uM incubated for 72 hrs by propidium iodide dye based spectrofluorometric analysis relative to control; type: toxicity; summary of the method: as §1
[27] = Cytotoxicity against mouse brain Primary embryonic cortical cell assessed as cell death at 2.5 uM incubated for 1 hr by propidium iodide dye based spectrofluorometric analysis relative to control; type: toxicity; summary of the method: as §1
[28] = Cytotoxicity against mouse brain Primary embryonic cortical cell assessed as cell death at 10 uM incubated for 48 hrs by propidium iodide dye based spectrofluorometric analysis relative to control; type: toxicity; summary of the method: as §1
[29] = Cytotoxicity against mouse brain Primary embryonic cortical cell assessed as cell death at 10 uM incubated for 2 hrs by propidium iodide dye based spectrofluorometric analysis relative to control; type: toxicity; summary of the method: as §1
[30] = Cytotoxicity against mouse brain Primary embryonic cortical cell assessed as cell death at 30 uM incubated for 2 hrs by propidium iodide dye based spectrofluorometric analysis relative to control; type: toxicity; summary of the method: as §1
[31] = Cytotoxicity against mouse brain Primary embryonic cortical cell assessed as cell death at 2.5 uM incubated for 72 hrs by propidium iodide dye based spectrofluorometric analysis relative to control; type: toxicity; summary of the method: as §1
[32] = Cytotoxicity against mouse brain Primary embryonic cortical cell assessed as cell death at 30 uM incubated for 4 hrs by propidium iodide dye based spectrofluorometric analysis relative to control; type: toxicity; summary of the method: as §1
[33] = molecular target: T2, Amyloid-beta precursor protein (Homo sapiens, UniProt P05067); assay: Inhibition of amyloid beta 40 peptide (unknown origin) aggregation incubated for 2 hr by ThT fluorescence based spectrofluorimetric analysis
T2 sequence (P05067 whole entry): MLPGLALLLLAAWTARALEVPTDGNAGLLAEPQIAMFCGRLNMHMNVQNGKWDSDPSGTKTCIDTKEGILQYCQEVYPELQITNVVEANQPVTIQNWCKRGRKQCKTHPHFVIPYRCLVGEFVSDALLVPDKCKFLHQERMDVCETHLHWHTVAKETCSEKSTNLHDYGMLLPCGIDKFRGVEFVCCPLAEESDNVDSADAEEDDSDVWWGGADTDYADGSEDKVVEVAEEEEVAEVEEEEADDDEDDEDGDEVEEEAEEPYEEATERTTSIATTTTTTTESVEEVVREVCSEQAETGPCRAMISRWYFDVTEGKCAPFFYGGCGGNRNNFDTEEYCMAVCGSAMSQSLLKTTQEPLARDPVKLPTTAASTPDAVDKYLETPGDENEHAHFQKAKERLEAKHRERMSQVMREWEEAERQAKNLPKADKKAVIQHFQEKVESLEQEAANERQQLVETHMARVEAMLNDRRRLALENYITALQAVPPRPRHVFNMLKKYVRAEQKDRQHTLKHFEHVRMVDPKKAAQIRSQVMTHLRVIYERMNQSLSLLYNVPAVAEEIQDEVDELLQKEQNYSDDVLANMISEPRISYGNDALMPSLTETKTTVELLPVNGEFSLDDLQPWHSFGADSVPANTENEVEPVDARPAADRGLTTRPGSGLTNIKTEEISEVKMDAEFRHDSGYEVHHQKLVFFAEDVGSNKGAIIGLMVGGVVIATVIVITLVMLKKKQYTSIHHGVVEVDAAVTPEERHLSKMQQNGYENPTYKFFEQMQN
Summary of the method: (§3)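 Aβ40 peptide aggregation enhanced with 2% HFIP; thioflavin T fluorescence read-out; run in triplicate.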

[34] = Cytotoxicity against mouse brain Primary embryonic cortical cell assessed as cell death at 2.5 uM incubated for 5 hrs by propidium iodide dye based spectrofluorometric analysis relative to control; type: toxicity; summary of the method: as §1
[35] = Cytotoxicity against mouse brain Primary embryonic cortical cell assessed as cell death at 2.5 uM incubated for 2 hrs by propidium iodide dye based spectrofluorometric analysis relative to control; type: toxicity; summary of the method: as §1
[36] = Cytotoxicity against mouse brain Primary embryonic cortical cell assessed as cell death at 5 uM incubated for 3 hrs by propidium iodide dye based spectrofluorometric analysis relative to control; type: toxicity; summary of the method: as §1
[37] = Cytotoxicity against mouse brain Primary embryonic cortical cell assessed as cell death at 5 uM incubated for 48 hrs by propidium iodide dye based spectrofluorometric analysis relative to control; type: toxicity; summary of the method: as §1
[38] = Cytotoxicity against mouse brain Primary embryonic cortical cell assessed as cell death at 30 uM incubated for 3 hrs by propidium iodide dye based spectrofluorometric analysis relative to control; type: toxicity; summary of the method: as §1
[39] = molecular target: T1, Microtubule-associated protein tau; assay: Inhibition of tau (unknown origin) aggregation expressed in Escherichia coli BL21 (DE3); summary of the method: as §2
Target sequence in this assay (P10636 whole entry): as the sequence (P10636 whole entry) above

[40] = molecular target: T1, Microtubule-associated protein tau; assay: Inhibition of PHF6 peptide (unknown origin) aggregation at 10 uM measured after 3 hrs by thioflavin T fluorescence based fluorimetric analysis relative to control
Target sequence in this assay (P10636 whole entry, looked up): as the sequence (P10636 whole entry) above

[41] = Cytotoxicity against human SH-SY5Y cells incubated for 24 hrs by MTT assay; type: toxicity, cell-based
[42] = Cytotoxicity against rat Primary cerebellar granule neuron assessed as cell viability at 10 uM relative to control; type: toxicity, cell-based, Cerebellar granule neurone; details: primary cerebellar granule neurons, read-out: Activity
[43] = Cytotoxicity against green monkey Vero 76 cells incubated for 48 to 96 hrs by crystal violet staining assay; type: toxicity, cell-based; details: green monkey (Chlorocebus sabaeus)
[44] = molecular target: T2, Amyloid-beta precursor protein; assay: Inhibition of amyloid beta 40 peptide (unknown origin) aggregation at 100 uM incubated for 2 hr by ThT fluorescence based spectrofluorimetric analysis relative to control; summary of the method: as §3

Compound: O=c1c2ccccc2sc2c([N+](=O)[O-])ccc(NCCC[C@@H]3CCCN4CCCC[C@H]34)c12
- Activity [1]: 31%
- Activity [2]: 54.3%
- Activity [3]: 5.2%
- Activity [4]: 2.9%
- Activity [5]: 82.9%
- Activity [6]: 4.3%
- Activity [7]: 82.1%
- Activity [8]: 83.3%
- Activity [9]: 77%
- Activity [10]: 5.7%
- Activity [11]: 6.4%
- Activity [12]: 11.6%
- Activity [13]: -3.1%
- Activity [14]: 51%
- Activity [15]: 86.1%
- Activity [16]: 6.6%
- Activity [17]: 1.6%
- Activity [18]: 35.9%
- Activity [19]: 85.5%
- Activity [20]: 80.8%
- Activity [21]: 16.2%
- Activity [22]: 74.8%
- inhibition [23]: 22%
- Activity [24]: 4.7%
- Activity [25]: 3.7%
- Activity [26]: 79.4%
- Activity [27]: 0.3%
- Activity [28]: 79.1%
- Activity [29]: 1.7%
- Activity [30]: 19.1%
- Activity [31]: 79.6%
- Activity [32]: 42%
- IC50 [33]: 13 µM
- Activity [34]: 5.2%
- Activity [35]: 3.1%
- Activity [36]: 5%
- Activity [37]: 72.4%
- Activity [38]: 29.7%

Compound: COc1ccc2sc3c(C)ccc(NCCC[C@@H]4CCCN5CCCC[C@H]45)c3c(=O)c2c1
- Activity [1]: 6.1%
- Activity [2]: 10.7%
- Activity [3]: 2%
- Activity [4]: 3.4%
- Activity [5]: 52.4%
- Activity [6]: 3.3%
- Activity [7]: 48.6%
- Activity [8]: 18.4%
- Activity [9]: 17.8%
- Activity [10]: 5.7%
- Activity [11]: 4.9%
- Activity [12]: 3.8%
- Activity [13]: 4.2%
- Activity [14]: 9.3%
- Activity [15]: 19.6%
- Activity [16]: 4.4%
- Activity [17]: 1%
- Activity [18]: 4%
- Activity [19]: 8.9%
- Activity [20]: 54.3%
- Activity [21]: 5.3%
- Activity [22]: 42.1%
- Activity [24]: 2.2%
- Activity [25]: 1.8%
- Activity [26]: 37.6%
- Activity [27]: -0.1%
- Activity [28]: 27.4%
- IC50 [39]: 5.9 µM
- Activity [29]: 5.8%
- Activity [30]: 5.7%
- Activity [31]: 33.6%
- Activity [32]: 9.5%
- IC50 [33]: 2.5 µM
- Activity [34]: 1.9%
- Activity [35]: 1.6%
- Activity [36]: 1.8%
- Activity [37]: 27.8%
- Activity [38]: 7.1%

Compound: Cc1ccc(NC[C@@H]2CCCN3CCCC[C@H]23)c2c(=O)c3ccccc3sc12
- IC50 [33]: 28 µM
- IC50 [43]: 12.4 µM

Second part, led by results:

- inhibition [40]: > 80%
- IC50 [39]: 46 µM
Compound: Cc1ccc(NCC[C@@H]2CCCN3CCCC[C@H]23)c2c(=O)c3ccccc3sc12
- IC50 at 24 h [41]: 7.22 µM
- viability at 10 µM [42]: 78%
- IC50 [43]: 12.4 µM

- IC50 [39]: 16 µM
- inhibition [44]: 55%
Compound: CCN(CC)CCCNc1ccc(C)c2oc3ccccc3c(=O)c12

- IC50 [39]: 10.9 µM
- IC50 [33]: 24 µM
Compound: CCN(CC)CCNc1ccc(C)c2sc3ccccc3c(=O)c12 [LUCANTHONE]
- IC50 [43]: 12.4 µM
